# Screening data (PubChem)
# In the library only some 2.3% were active in any assay of this set; here they are far more common.
# RORa activator = activates the human nuclear receptor RORA | P35398 | CHO-K1 Gal4-RORA LBD luciferase reporter, luminescence; percent increase over mock-subtracted basal signal | activation, % at 10 µM | 65,000 tested, 1.5% active | AID 560;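 active = activation above the mean of all tested compounds plus 3 SD, cut at about 49% in these data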;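 also: 0% = DMSO-treated RORA cells and 100% = added signal equal to DMSO minus mock-transfected cells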
# MT1-MMP txn act = activates MT1-MMP transcription; activation factor at 10 µM; 86,000 tested, 0.16% active; AID 750; HT1080 MT1-MMP promoter luciferase reporter, luminescence, overnight; stronger effect = higher value;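 active = activation factor of at least 2 for MT1-MMP transcription at 10 µM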
# SF1 activator = activators of human nuclear receptor SF-1. Q13285. CHO-K1 Gal4-SF-1 LBD luciferase reporter; % increase over DMSO SF-1-specific signal. activation, % at 10 µM. 65,000 tested, 1.9% active;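 active = activation above the mean activation of all tested compounds plus 3 SD, cut at about 50% in these data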
# Target sequence (Q13285 whole entry, looked up, the tested form may be a part): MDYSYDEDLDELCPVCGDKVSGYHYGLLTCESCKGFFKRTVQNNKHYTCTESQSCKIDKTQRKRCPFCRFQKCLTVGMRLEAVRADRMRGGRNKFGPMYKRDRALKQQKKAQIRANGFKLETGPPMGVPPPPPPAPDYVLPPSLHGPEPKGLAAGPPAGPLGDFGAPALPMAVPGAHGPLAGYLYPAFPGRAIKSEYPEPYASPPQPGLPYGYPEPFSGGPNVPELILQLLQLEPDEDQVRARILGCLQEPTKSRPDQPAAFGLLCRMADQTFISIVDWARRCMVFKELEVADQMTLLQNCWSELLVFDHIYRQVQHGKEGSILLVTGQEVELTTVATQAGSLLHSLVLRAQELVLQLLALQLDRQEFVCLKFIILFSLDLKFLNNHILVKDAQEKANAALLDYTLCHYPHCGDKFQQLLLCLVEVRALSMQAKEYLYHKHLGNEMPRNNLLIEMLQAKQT
#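 Assay system – CHO-K1 cells with Gal4–hSF-1 LBD chimera plus Gal4-driven luciferase · Quantity – 4,000 cells per well · Times – compound added 1 h post-seeding, 20 h exposure at 37 °C, 5% CO2 · Measured by – luciferase light emission · Benchmarks – DMSO and mock-transfected background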
# JNK3 blocker = blocks human JNK3 kinase activity; inhibition, % at 8 µM; AID 746; 60,000 tested, 0.61% active; purified JNK3 kinase activity, HTS; in the data active = inhibition above about 17%;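 also: 0% = DMSO and 100% = reference inhibitor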
# Numbers without * were called inactive; nt = not tested or not shown.
SMILES,RORa activator,MT1-MMP txn act,SF1 activator,JNK3 blocker
Cc1cccc(-n2ncc3c(Nc4ccc(F)cc4)ncnc32)c1,64*,1,74*,12
CS(=O)(=O)N1CCN(c2ccccc2NC(=O)CSc2ccc(Cl)cc2)CC1,-7,1.1,-14,21*
C=CCNC(=O)CC(C)C(CCCCC)C(=O)O (stereo not drawn),5,1.1,-7,1
Cc1ccc(-c2cc(C(=O)NCc3ccco3)no2)cc1,32,1.2,48,-1
CS(=O)(=O)N(CC(=O)N1CCCCC1)c1sc2c(c1C#N)CCCC2,-5,1.1,-8,-1
Cc1cc(C)n(-c2ccc(C(=O)NCc3ccc4c(c3)OCO4)cc2)n1,-8,1,-6,5
O=C(CSc1nnc(-c2ccc(O)cc2)n1Cc1ccco1)c1cccs1,9,1,-8,-14
O=C(Nc1ccc2ccccc2c1)c1cnccn1,57*,0.6,31,-4
Cn1c(NCc2c[nH]c3ccccc23)nc2ccccc21,64*,1.5,78*,4
Cc1csc2nc(CNC(=O)c3cccc(C(F)(F)F)c3)cn12,-4,1,2,4
CCOc1ccc(S(=O)(=O)N2CCN(c3ccccc3F)CC2)c2cccnc12,nt,1.1,nt,nt
CC1CCCC(N2C(=O)NC(NC(=O)c3ccco3)(C(F)(F)F)C2=O)C1C (stereo not drawn),-5,1,-10,0
COc1ccc2c(=O)c(-c3nc(C)cs3)coc2c1,-33,0.4,-20,4
CNC(=O)c1sc2nc(-c3ccc(OC)cc3)cn2c1C,62*,1.3,27,-8
c1coc(C2Nc3ccccc3-c3nc4ccccc4n32)c1 (stereo not drawn),71*,1.3,76*,nt
COc1cc(OC)c2c(C)c(Cl)c(=O)oc2c1,0,1.1,1,2
Cc1ccc(-c2noc(C3CCCN(C(=O)c4ccccc4)C3)n2)o1 (stereo not drawn),50*,1.5,28,-5
CC(C)(C)n1ncc2c(=O)n(CC(=O)NCc3ccccc3)cnc21,56*,0.8,78*,-6
CC(C)N1C(=O)CC(Nc2ccc(N3CCOCC3)cc2)C1=O (stereo not drawn),nt,1.2,nt,nt
CCCCOc1cccc(NC(=O)CSc2nccn2C)c1,5,1.1,0,1
CCCSc1nnc(NC(=O)c2sc3nc(-c4cccs4)ccc3c2N)s1,3,1.2,5,-3
c1ccc2[nH]c(CSc3ncnc4c3oc3ccccc34)nc2c1,30,1.6,22,19*
COCCSc1ccccc1C(=O)NCc1ccco1,-31,0.9,-21,-4
CC(=O)c1c(C)[nH]c(C(=O)Nc2ccc3c(c2)OCCO3)c1C,9,0.9,61*,6
CCCCc1ccc(NC(=O)C2CCCO2)cc1 (stereo not drawn),76*,1.5,33,-3
SMILES,RORa activator,MT1-MMP txn act,SF1 activator,JNK3 blocker
COc1ccc(-c2onc3ccc(Cl)cc23)cc1OC,-18,1.1,13,15
C1=CC2CC1CC2CNCc1ccco1 (stereo not drawn),6,1.1,11,-5
N#C/C(C(=O)Oc1ccccc1)=C1\C=CC=CN1,58*,1.3,35,-3
Cc1ccc(-c2cc(C(=O)N3CCCC3)no2)cc1,-51,0.1,-51,-4
c1ccc2oc(SCc3cn4ccccc4n3)nc2c1,58*,0.9,20,nt
CCOC(=O)CSc1nc2cc(OCC)ccc2cc1C#N,53*,1.7,2,1
C=CCOn1c(=O)c(C)[n+]([O-])c2ccccc21,0,1.1,0,4
Cn1c(C(C#N)C(=O)c2ccco2)nc2ccccc21 (stereo not drawn),67*,1.9,59*,-5
Cc1cccc(NC(=O)c2cnc3sccn3c2=O)c1C,74*,1.5,45,-2
COc1ccc(C(=O)n2c(-c3ccco3)nc3ccccc32)cc1,65*,0.7,-7,-2
COC(=O)c1ccc(Nc2ncnc3c2cnn3-c2cccc(C)c2)cc1,1,1,1,0
CC1(C)CC(=O)C2=C(C1)Nc1ccccc1N=C2,42,1.5,58*,0
COc1ccccc1CNC(=O)CCS(=O)(=O)c1cccc2nonc12,nt,1.1,nt,nt
C=CCOn1c(=O)c(-c2cc3ccccc3o2)[n+]([O-])c2ccccc21,44,1.6,77*,-10
O=C(CN1C(=O)c2ccccc2S1(=O)=O)N1CCOCC1,-25,2.1*,-8,-7
NC(=O)c1ccccc1N/C=C/C(=O)c1ccc(F)cc1,nt,1.1,nt,nt
O=C(NCCCCNC(=O)c1cccnc1)c1cccnc1,0,1,6,5
